# In paper PMC4674360 (Molecular cancer therapeutics, 2015):
# “Also recorded” adds a separate entry of the source. Read-outs that look alike come from different tables or passages of the source.
# Assays:
# [1] = test system: GL261 tumors; settings: cited from earlier work
# [2] = test system: GBM12 orthotopic xenografts; assay: GBM12 orthotopic xenograft survival; assay type: in vivo, mice; settings: TMZ 50 mg/kg, rucaparib 1 mg/kg days 1-5 every 28 days × 3 cycles, placebo 16 days, p = 0.88
# [3] = test system: GBM12 flank xenografts; assay: GBM12 flank xenograft tumor regrowth delay; assay type: in vivo, mice; settings: TMZ 50 mg/kg days 1-5, rucaparib 1 mg/kg days 1-5, three 28 day cycles, placebo 32 days
# [4] = test system: PDGF-driven glioma; settings: higher drug delivery into brain in knockout mice; cited from earlier work
# [5] = MALDI mass spectrometric imaging of drug distribution; assay type: in vivo, mice; settings: thirty minutes after single 10 mg/kg IP dose
# How it was run: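 Tumour-bearing mice got one 10 mg/kg IP dose and were euthanised 30 min later. Brain, liver and tumour were snap-frozen; 12 µm cryosections went onto ITO slides, with sister sections for H&E. DHB matrix was sprayed on (160 mg/mL in methanol/0.2% TFA 70:30). Imaging used a 12 T FT-ICR MS, positive ion mode, m/z 100-2500, 250 shots per spot, 80 µm pixels (brain, liver) and 100 µm (flank tumour).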
# [6] = test system: PARP; assay: PARP enzymatic activity in tissue homogenates after a single dose; assay type: in vivo, mice
# [7] = Tolerability of chronic rucaparib with TMZ; assay type: in vivo, mice; settings: IP, with 50 mg/kg PO TMZ
# [8] = Steady-state brain distribution in wild-type and Mdr1a/b-/-Bcrp1-/- mice; assay type: in vivo, FVB mice
# How it was run: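 FVB wild-type and Mdr1a/b-/-Bcrp1-/- mice received the test compound for 48 h by intraperitoneal osmotic minipump at 5 µg/hr (pump stock 5 mg/mL in DMSO). Plasma and whole brain were flash-frozen. Brain was homogenised in 5% BSA, samples spiked with dasatinib internal standard and extracted in ethyl acetate, then assayed by positive-mode LC-MS/MS. Brain-to-plasma ratio reported as mean ± SD, n=4.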
# [9] = test system: GBM14, GBM43, GBM59 intracranial xenografts; assay: Other orthotopic primary GBM xenograft lines, survival; assay type: in vivo, mice; settings: three other primary GBM xenograft lines
# How it was run: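 Patient-derived GBM lines were kept by serial passage in mice and implanted intracranially. Mice with established tumours were randomised, 10 per group, to four arms: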
# [10] = biological target: T1, murine Breast Cancer Resistance Protein (BCRP1) (Mus musculus, UniProt Q7TMS5); assay: In vitro intracellular accumulation in BCRP1-overexpressing MDCKII cells; assay type: in vitro ADME; settings: rucaparib 2 −M, prazosin 0.39 nM, 60 minutes at 37°C, mean ± SD, n = 5-6
# T1 sequence (Q7TMS5 1-657): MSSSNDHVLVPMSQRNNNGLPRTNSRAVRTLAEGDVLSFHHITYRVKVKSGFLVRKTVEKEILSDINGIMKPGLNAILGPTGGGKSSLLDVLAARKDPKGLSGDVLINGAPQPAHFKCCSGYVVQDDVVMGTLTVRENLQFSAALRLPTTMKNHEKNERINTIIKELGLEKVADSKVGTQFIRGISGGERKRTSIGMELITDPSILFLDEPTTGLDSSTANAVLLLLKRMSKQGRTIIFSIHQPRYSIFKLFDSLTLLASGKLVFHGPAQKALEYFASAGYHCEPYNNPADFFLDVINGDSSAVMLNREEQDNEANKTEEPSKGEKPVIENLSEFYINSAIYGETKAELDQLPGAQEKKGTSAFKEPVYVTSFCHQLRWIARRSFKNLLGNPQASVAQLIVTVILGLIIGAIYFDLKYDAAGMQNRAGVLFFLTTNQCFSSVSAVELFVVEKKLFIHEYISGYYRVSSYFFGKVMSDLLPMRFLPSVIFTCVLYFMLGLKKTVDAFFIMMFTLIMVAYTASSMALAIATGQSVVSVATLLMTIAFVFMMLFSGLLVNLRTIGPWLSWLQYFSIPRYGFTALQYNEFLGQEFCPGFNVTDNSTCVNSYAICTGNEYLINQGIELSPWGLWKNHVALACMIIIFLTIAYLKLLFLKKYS
# How it was run: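 MDCKII cells (vector control or murine Bcrp1-transfected) were seeded at 2 x 10^5/well and grown to 80% confluence. After washing in serum-free buffer, cells were preincubated 30 min ± 0.2 µM Ko143. They were then exposed to 2 µM test compound or 0.39 nM prazosin (substrate control) for 60 min at 37°C. Uptake was stopped with cold PBS and cells lysed in 1% Triton X-100. Intracellular drug was measured by LC-MS/MS and normalised to BCA protein; mean ± SD, n = 5-6.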
# [11] = assay type: in vivo, mice; settings: for half-life: mouse, 1 mg/kg
# How it was run: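 Mice with orthotopic GBM12 xenografts got a single 1 mg/kg intraperitoneal dose. Plasma, liver and brain (tumour-injected and contralateral hemispheres) were collected and flash-frozen at 0, 60, 120, 360 and 1440 min after dosing. Drug levels were measured by LC-MS; values are the mean of 2 or 3 mice per time point.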
# [12] = 26 (veliparib); ref 48 (E7016); cited from earlier work
# [13] = test system: GBM22; settings: cited from earlier work
# [14] = 60 minutes, single 1 mg/kg dose
smiles,measurement,setting,value
"Cc1ccc2c(=O)c3cccc(CC(=O)O)c3oc2c1C [DMXAA, 5,6-dimethylxanthenone-4-acetic acid]",effect on survival with intracranial GL261 tumors,[1]; intracranial,no survival extension
same,effect on subcutaneous GL261 tumors,[1]; subcutaneous,significantly delayed tumor growth
"Cn1nnc2c(C(N)=O)ncn2c1=O [TMZ, temozolomide]",median survival,[2],68 days
same,Median time for tumor to exceed a 1000 mm^3 size endpoint,[3],86 days
Cc1nc(Nc2ncc(C(=O)Nc3c(C)cccc3Cl)s2)cc(N2CCN(CCO)CC2)n1 [dasatinib],survival of tumor-bearing Mdr1a/b-/-Bcrp1-/- knockout mice compared to wild-type mice,[4],significant improvement in survival
CNCc1ccc(-c2[nH]c3cc(F)cc4c3c2CCNC4=O)cc1 [rucaparib],rucaparib distribution in flank tumors by MALDI-MSI,"[5]; GBM12 flank, n=2",homogeneous and high-level accumulation
same,rucaparib distribution in orthotopic tumors by MALDI-MSI,"[5]; GBM12 orthotopic, n=3",no appreciable rucaparib signal
same,rucaparib distribution in normal brain by MALDI-MSI,"[5]; adjacent normal brain, 10 mg/kg",no appreciable rucaparib signal; also recorded: below the limit of detection
same,PARP activity in normal brain (contralateral hemisphere),[6]; by 360 minutes after injection,recovered to baseline
same,PARP activity in liver,[6]; reduced for several hours after single 1 mg/kg dose,5 % of baseline
same,PARP activity in tumor-injected hemisphere,"[6]; remained suppressed at this level for 24 hours, single 1 mg/kg dose",50 % of baseline
same,highest dose tolerated for chronic administration,[7],1 mg/kg
same,Kp at 48 h,"[8]; FVB, mouse, brain, ip, 5 µg/hr, brain to plasma ratio at steady state, Mdr1a/1b-/-;Bcrp1-/- (TKO) mice, 48-hour intraperitoneal infusion at 5 −g/hr, mean ± SD, n=4",1.61 ± 0.25
same,increase in the brain-to-plasma ratio in knockout versus wild-type mice,[8]; Mdr1a/b-/-Bcrp1-/- knockout mice,~20 fold
same,potentiation of TMZ by rucaparib,[9],did not potentiate TMZ
same,intracellular accumulation in BCRP1-overexpressing cells,[10],14.5±5.2 % of control
same,concentration in contralateral brain hemisphere,[11]; [14],0.08 −M
same,concentration in liver,[11]; [14],11.05 −M
same,concentration in tumor-injected hemisphere,[11]; [14],0.35 −M
same,concentration in tumor-injected hemisphere,"[11]; 6 hours, single 1 mg/kg dose",0.23 −M
same,levels in normal brain,"[11]; by 360 minutes after injection, single 1 mg/kg dose",undetectable
same,half-life,"[11]; plasma, ip",1.5 h
same,half-life,"[11]; tumor-injected brain hemisphere, intraperitoneal",13 h
same,maximum plasma concentration relative to Cmax in humans (times lower),[11]; single 1 mg/kg dose in mice versus human Cmax of ref 12,about four-five
COc1cc2nc(N3CCN(C(=O)c4ccco4)CC3)nc(N)c2cc1OC [prazosin],intracellular accumulation in BCRP1-overexpressing cells,[10],16.8±1.4 % of control
O=c1[nH]nc2c3c(cccc13)Oc1ccc(CN3CCC(O)CC3)cc1-2 [E7016],blood brain barrier penetration,[12],significantly penetrate the blood brain barrier
C=CCn1c(=O)c2cnc(Nc3ccc(N4CCN(C)CC4)cc3)nc2n1-c1cccc(C(C)(C)O)n1 [MK-1775],"sensitizing effect combined with temozolomide, flank models",[13]; flank models,significant sensitizing effects
same,"sensitizing effect combined with temozolomide, GBM22",[13]; orthotopic GBM22 (contrasted with flank),no sensitizing effect
C[C@]1(c2nc3c(C(N)=O)cccc3[nH]2)CCCN1 [veliparib],blood brain barrier penetration,[12],significantly penetrate the blood brain barrier
